Bioassay records: PubChem, several laboratories
This is a sample that favours compounds with a hit; in the whole collection about 1.8% have one here.
MsrA inh = inhibits bovine methionine sulfoxide reductase A; purified bovine MsrA, absorbance read-out; inhibition, % at 15.5 µM; AID 651718; 0.75% of 360,000 active; in the data active = inhibition above about 4.5%;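 also: 0% = vehicle wells with enzyme and 100% = reference inhibitor wells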
SKN-1 inh = blocks SKN-1 activity in C. elegans | C. elegans VP596 Pgst-4::GFP/RFP ratio, acrylamide-induced, 24 h | AID 624304 | 0.49% of 360,000 active | inhibition, % at 21.8 µM;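 active = interference check ratio from 0.5 to 1.5 plus GFP to RFP signal ratio inhibition reaching or exceeding a fixed threshold, cut at about 30% in these data, passing the limit was not always enough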
DAGLB inh = blocks human DAGLB lipase activity | HEK293T DAGLB membrane lysate, EnzChek fluorogenic substrate | inhibition, % at 5.17 µM | 0.059% of 340,000 active | AID 504411; in the data active = inhibition above about 34%;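 also: 0% = enzyme with vehicle and 100% = wells lacking enzyme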
Target sequence (Q8NCG7 whole entry, looked up): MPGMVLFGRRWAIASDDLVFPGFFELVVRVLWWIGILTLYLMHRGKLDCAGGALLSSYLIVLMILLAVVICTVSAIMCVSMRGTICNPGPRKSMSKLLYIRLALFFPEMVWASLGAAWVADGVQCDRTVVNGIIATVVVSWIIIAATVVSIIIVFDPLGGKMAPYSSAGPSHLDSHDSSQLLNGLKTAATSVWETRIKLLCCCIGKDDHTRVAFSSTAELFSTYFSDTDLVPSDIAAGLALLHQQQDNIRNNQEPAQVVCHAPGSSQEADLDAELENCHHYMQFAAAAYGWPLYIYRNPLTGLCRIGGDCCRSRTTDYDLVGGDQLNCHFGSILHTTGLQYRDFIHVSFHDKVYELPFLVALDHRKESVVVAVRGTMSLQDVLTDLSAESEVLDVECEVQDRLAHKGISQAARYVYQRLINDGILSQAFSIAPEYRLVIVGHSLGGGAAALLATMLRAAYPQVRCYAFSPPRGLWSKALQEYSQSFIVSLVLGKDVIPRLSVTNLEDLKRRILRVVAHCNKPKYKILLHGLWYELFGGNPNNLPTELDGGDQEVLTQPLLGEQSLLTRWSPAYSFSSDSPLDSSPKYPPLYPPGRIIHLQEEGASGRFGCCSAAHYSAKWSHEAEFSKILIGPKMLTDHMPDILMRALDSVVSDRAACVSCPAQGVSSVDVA
bovine MsrA act = bovine methionine sulfoxide reductase A activation; purified bovine MsrA, absorbance read-out; activation, % at 10.6 µM; 0.3% of 360,000 active; in the data active = activation above about 7.5%;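 also: 0% = vehicle and 100% = reference activator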
beta cell repl = MIN6 beta-cell proliferation induction | MIN6 cells proliferation, ATPlite luminescence, 48 h; cells starved in 0.2% serum; 100% = growth in 10% serum | 0.29% of 330,000 active | AID 2380 | proliferation, % at 10 µM;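 active = compounds whose signal lies at least 3.5 SD above the mean of all wells on their plate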;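 also: 0% = DMSO-treated cells in low-serum medium and 100% = 10% serum control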
MT1-MMP act inh = inhibitors of human MT1-MMP activation; P50281; HT1080 RFP-PRO-GFP cells, GFP/RFP ratio fluorescence, overnight; percent of plate control window, DMSO zero; GFP/RFP ratio change, % at 20 µM; 0.061% of 360,000 active; AID 651647;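 active = GFP/RFP ratio change of at least 30% with cell ATP level not reduced by more than half and red fluorescence within 50% of control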
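Test system: HT1080 RFP-PRO-GFP cells; Benchmarks: DMSO and RFP-L50D-GFP cell wells; Timing: cells overnight before dosing, compound overnight, 37 °C, 5% CO2; Compound: one 20 µM compound dose with 1% DMSO; Read-out: GFP/RFP fluorescence ratio.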
* hit, by the source's call; x = not tested or not shown.

SMILES	MsrA inh	SKN-1 inh	DAGLB inh	bovine MsrA act	beta cell repl	MT1-MMP act inh
Cc1ccc(NC2=Nc3ccccc3N3C2=Nc2c(c(C)nn2-c2ccccc2)C3c2ccc(O)c(O)c2)cc1 (stereo not drawn)	2	36*	9	-4	x	-4
Cc1ccc(/C=C/c2ccc3cccc(O)c3n2)s1	1	35*	-7	-15	-5	6
CN1/C(=C/c2cc[n+](C)c3ccccc23)C=Cc2ccccc21	x	28	2	0	x	64*
COc1ccc(/C=C2\SC(=O)N(CC(=O)Nc3ccccc3O)C2=O)cc1OC	1	35*	-2	-2	2	3
C=CCn1c(N)c(C(=O)Nc2cccc(C)c2)c2nc3ccccc3nc21	0	2	-8	-10	-5	-7
COc1ccc(CN2C[C@H](COCc3ccccc3)Oc3cccc(N4CCCC4)c3S2(=O)=O)cc1	1	x	x	x	x	x
N#Cc1c(SCC(=O)O)nc(N2CCOCC2)c2c1CCCC2	2	-9	1	-5	-2	-1
Cc1nc(NC(=O)c2cccs2)ccc1Br	1	36*	-4	-8	0	0
CCC(=O)N1CCc2cc(OC)c(OC)cc2C1COc1ccccc1OC (stereo not drawn)	2	-11	-1	-8	x	2
Clc1ccc(CSc2nccn2Cc2ccccc2)cc1	-1	38*	-4	1	-6	-7
CC(C)n1c(SCC(=O)NC2CC2)nnc1C1CC1	0	6	-2	-4	-3	-1
Cc1[nH]nc2c1C(c1cc(Br)cs1)C(C#N)=C(N)O2 (stereo not drawn)	1	7	2	-2	0	-7
CCOc1ccc2nc(N=NC3=C(O)CC(C)(C)CC3=O)sc2c1	2	35*	6	-3	-5	11
COc1ccccc1-n1cc([C@@H]2C[C@H]3CN(c4ccccc4)C(=O)[C@]34CCCN24)cn1	1	40*	x	-4	-6	-29
Cc1nnc(SCC(=O)N2CCN(S(=O)(=O)c3ccccc3)CC2)n1Cc1ccccc1	1	-12	-1	-1	2	1
Cc1ccc(NC(=O)NCc2ccco2)cc1[N+](=O)[O-]	1	x	x	x	x	x
CCOC(=O)c1c(N)sc(C(N)=O)c1C	1	11	-2	-9	-3	-3
Cn1c(N=Nc2ccc(N3CCOCC3)cc2)[n+](C)c2ccccc21	0	39*	3	-1	x	7
Brc1ccc(OCc2nc(-c3ccccn3)n[nH]2)cc1	-1	28*	-9	-8	-3	2
Cc1c(CC(=O)N[C@@H](CCCNC(N)=O)C(=O)O)c(=O)oc2cc3oc4c(c3cc12)CCCC4	2	9	-2	-7	4	6
Cc1ccc(C)c(-n2c(CNC(=O)c3ccco3)nnc2SCC(=O)N2CCc3ccccc32)c1	0	39*	1	-4	-1	0
CC(=O)Nc1nc2ccc(Br)cc2s1	-2	35*	1	-4	-4	-2
O=C(CCc1c[nH]c2ccccc12)Nc1ccc(Nc2cccnc2)cc1	-1	x	x	x	x	x
COc1ccccc1C(=O)Nc1ccc2c(c1)nc(CCNC(C)=O)n2C	0	-1	2	-2	0	9
CC(C)NC(=O)CN(C)S(=O)(=O)c1ccc(F)cc1	-1	36*	-2	-4	-4	-2
SMILES	MsrA inh	SKN-1 inh	DAGLB inh	bovine MsrA act	beta cell repl	MT1-MMP act inh
O=[N+]([O-])c1ccc(CSc2nc3ccccc3o2)cc1	-1	69*	-9	-14	0	4
CN(CC(=O)Nc1nc2ccccc2s1)S(=O)(=O)c1ccc(Cl)cc1	1	36*	-2	0	-3	-3
COc1ccc(-n2ccc(-c3nn(-c4cccc(C(F)(F)F)c4)ccc3=O)n2)cc1	2	-12	-1	1	-1	0
COc1ccc(/C=C/C(=O)c2ccoc2)cc1	4	10	2	-9	-5	-3
CCOC(=O)NCc1ccc2c(c1)cc(C)n2C	3	52*	5	-4	-4	33
Cc1ccc2nc(SCC(=O)Nc3cccc(F)c3)nc(=O)n2c1	5.1*	9	-2	-4	-2	11
COC(=O)c1ccc(NC(=O)CCN2C(=O)C3CC=CCC3C2=O)cc1 (stereo not drawn)	0	-8	0	-1	-1	1
